Molecules are shown by their SMILES. ≈ marks a conversion by molar mass, not a printed value.

Assay [1] concerns Mycobacterium tuberculosis. As to the kind of experiment: Antimycobacterial activity against Mycobacterium tuberculosis H37RvMA ATCC 27294 cultured in protein-based Middlebrook 7H9 medium supplemented with glucose, albumin-dextrose-catalase and Tween 80 assessed as inhibition of bacterial growth incubated for 7 days in by alamar blue staining based assay. The conditions noted are these: H37RvMA ATCC 27294, 168 h. The assay is classed as functional. An outline of the steps:
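Broth microdilution MIC90 assay against H37RvMa (ATCC 27294). Culture grown to OD600 0.6–0.7, diluted 1:500. Compounds come from 10 mM DMSO stocks and are run as duplicate two-fold dilutions over 10 wells. Plates incubated at 37 °C, 5% CO2, humidified. AlamarBlue added on day 7 and incubated 24 h more, then read on day 8, visually (blue = no growth) or by fluorescence (excitation 540 nm).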
(In general: Resazurin is reduced to fluorescent resorufin, in cell work by metabolically active cells.)

Assay [2] has as its system Mycobacterium tuberculosis. The experiment in a line: Antimycobacterial activity against Mycobacterium tuberculosis H37RvMA ATCC 27294 cultured in non protein-based Middlebrook 7H9 medium supplemented with glucose-casitone-tyloxapol assessed as inhibition of bacterial growth incubated for 7 days in by alamar blue staining based assay. The assay is classed as functional. The conditions noted are these: H37RvMA ATCC 27294, 168 h. A digest of the protocol:
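Medium is 7H9 with 0.03% Casitone, 0.4% glucose and 0.05% Tyloxapol. H37RvMa is grown to OD600 0.6–0.7 and diluted 1:500. Duplicate two-fold dilutions over 10 wells come from 10 mM DMSO stocks. Incubation at 37 °C, 5% CO2. AlamarBlue added on day 7. The MIC90 is the lowest concentration with no visible growth on day 8, or is read by fluorescence.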

Assay [3] relates to CHO-K1. As to the kind of experiment: Cytotoxicity against CHOK1 cells assessed as reduction in cell viability incubated for 48 hrs by MTT assay. The assay is classed as cell-based. The note with it: Cricetulus griseus, CHO-K1, 48 h. An outline of the steps:
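CHO-K1 cells seeded at 10^5 cells/well 24 h before exposure, medium then replaced with fresh medium containing compound; 48 h at 37 °C, 5% CO2, MTT added at 44 h for 4 h, formazan dissolved in DMSO, OD read at 540 nm. Triplicates; DMSO stocks 2 mg/mL, poorly soluble samples as suspensions; emetine reference; IC50 from non-linear dose-response fit.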
In general terms: Formazan colour is commonly taken as a measure of viable cells.

For orientation: MIC90 means the lowest concentration that inhibits either 90% of growth or 90% of the strains tested, depending on the study. What is called IC50 is the concentration that gives 50% inhibition. For `COc1ccccc1NC(=O)/C(CCC=C(C)C)=C1\[C@@H](OC(C)=O)C[C@@]2(C)[C@H]1C[C@@H](O)[C@H]1[C@@]3(C)CC[C@@H](O)[C@@H](C)[C@@H]3CC[C@@]12C`, the MIC90 in assay [1] amounted to 43.2 µM (≈ 26.9 µg/mL); in assay [2], 6.2 µM (≈ 3.86 µg/mL). The IC50 in assay [3] came to 46.1 µM.

For the molecule `CC(=O)O[C@H]1C[C@@]2(C)[C@@H](C[C@@H](O)[C@H]3[C@@]4(C)CC[C@@H](O)[C@@H](C)[C@@H]4CC[C@@]32C)/C1=C(\CCC=C(C)C)C(=O)Nc1ccc(F)cc1`, the MIC90 in assay [1] and in assay [2] was 125 µM (≈ 76.2 µg/mL) each time. The IC50 in assay [3] was found to be 39.9 µM.

In the case of `CC(=O)O[C@H]1C[C@@]2(C)[C@@H](C[C@@H](O)[C@H]3[C@@]4(C)CC[C@@H](O)[C@@H](C)[C@@H]4CC[C@@]32C)/C1=C(\CCC=C(C)C)C(=O)N[C@H](C)c1ccccc1Cl`, the MIC90 was above 125 µM in assay [1] and 10.1 µM (≈ 6.61 µg/mL) in assay [2]. Also, the IC50 in assay [3] was determined as 18.2 µM.

`CC(=O)O[C@H]1C[C@@]2(C)[C@@H](C[C@@H](O)[C@H]3[C@@]4(C)CC[C@@H](O)[C@@H](C)[C@@H]4CC[C@@]32C)/C1=C(\CCC=C(C)C)C(=O)N[C@H](C)c1ccc(F)cc1`: the MIC90 in assay [1] and in assay [2] was above 125 µM throughout. Further, the IC50 in assay [3] came out at 8.24 µM.

Take `CC(=O)O[C@H]1C[C@@]2(C)[C@@H](C[C@@H](O)[C@H]3[C@@]4(C)CC[C@@H](O)[C@@H](C)[C@@H]4CC[C@@]32C)/C1=C(\CCC=C(C)C)C(=O)NCc1ccc(S(N)(=O)=O)cc1`: the MIC90 in assay [1] stood at 62.3 µM (≈ 42.7 µg/mL); in assay [2], 2.71 µM (≈ 1.86 µg/mL). Moreover, in assay [3], the IC50 turned out to be 30.2 µM.

On to `CC(=O)O[C@H]1C[C@@]2(C)[C@@H](C[C@@H](O)[C@H]3[C@@]4(C)CC[C@@H](O)[C@@H](C)[C@@H]4CC[C@@]32C)/C1=C(\CCC=C(C)C)C(=O)N[C@@H](C)c1ccc(F)cc1`, for which the MIC90 is above 125 µM in assay [1] and 7.59 µM (≈ 4.84 µg/mL) in assay [2]. Moreover, the IC50 in assay [3] was found to be 47.4 µM.

With `COC(=O)[C@H](NC(=O)/C(CCC=C(C)C)=C1\[C@@H](OC(C)=O)C[C@@]2(C)[C@H]1C[C@@H](O)[C@H]1[C@@]3(C)CC[C@@H](O)[C@@H](C)[C@@H]3CC[C@@]12C)c1ccccc1`, the MIC90 turned out to be 38.8 µM (≈ 25.8 µg/mL) in assay [1] and 7.1 µM (≈ 4.71 µg/mL) in assay [2]. Further, in assay [3], the IC50 came out at 42.9 µM.

On to `CC(=O)O[C@H]1C[C@@]2(C)[C@@H](C[C@@H](O)[C@H]3[C@@]4(C)CC[C@@H](O)[C@@H](C)[C@@H]4CC[C@@]32C)/C1=C(\CCC=C(C)C)C(=O)Nc1ccc(O)cc1`, for which the MIC90 in assay [1] was above 125 µM; in assay [2], 6.9 µM (≈ 4.19 µg/mL). Moreover, in assay [3], the IC50 came out at 45.4 µM.

For `CC(=O)O[C@H]1C[C@@]2(C)[C@@H](C[C@@H](O)[C@H]3[C@@]4(C)CC[C@@H](O)[C@@H](C)[C@@H]4CC[C@@]32C)/C1=C(\CCC=C(C)C)C(=O)N[C@@H](C)c1ccccc1`, the results for the MIC90 in assay [1] and in assay [2] were above 125 µM and 8.9 µM (≈ 5.52 µg/mL), respectively. The IC50 in assay [3] was 46 µM.

On to `COc1ccc(NC(=O)/C(CCC=C(C)C)=C2\[C@@H](OC(C)=O)C[C@@]3(C)[C@H]2C[C@@H](O)[C@H]2[C@@]4(C)CC[C@@H](O)[C@@H](C)[C@@H]4CC[C@@]23C)cc1`, for which the MIC90 in assay [1] and in assay [2] was above 125 µM throughout. Moreover, the IC50 in assay [3] was 47.1 µM.

`CC(=O)O[C@H]1C[C@@]2(C)[C@@H](C[C@@H](O)[C@H]3[C@@]4(C)CC[C@@H](O)[C@@H](C)[C@@H]4CC[C@@]32C)/C1=C(\CCC=C(C)C)C(=O)N[C@@H](C)c1ccccc1Cl`: the MIC90 in assay [1] was found to be 41.5 µM (≈ 27.2 µg/mL); in assay [2] it was 9.8 µM (≈ 6.41 µg/mL). In assay [3], the IC50 turned out to be 45.1 µM.

In the case of `CC(=O)O[C@H]1C[C@@]2(C)[C@@H](C[C@@H](O)[C@H]3[C@@]4(C)CC[C@@H](O)[C@@H](C)[C@@H]4CC[C@@]32C)/C1=C(\CCC=C(C)C)C(=O)N[C@@H](C)C1CCCCC1`, the MIC90 was above 125 µM in assay [1] and 4.5 µM (≈ 2.82 µg/mL) in assay [2]. Further, the IC50 in assay [3] was found to be 44.7 µM.

Take `CC(=O)O[C@H]1C[C@@]2(C)[C@@H](C[C@@H](O)[C@H]3[C@@]4(C)CC[C@@H](O)[C@@H](C)[C@@H]4CC[C@@]32C)/C1=C(\CCC=C(C)C)C(=O)NCc1ccc(O)cc1`: the MIC90 in assay [1] and in assay [2] was 125 µM (≈ 77.7 µg/mL) throughout. Besides, in assay [3], the IC50 was above 50 µM.

Consider `CC(=O)O[C@H]1C[C@@]2(C)[C@@H](C[C@@H](O)[C@H]3[C@@]4(C)CC[C@@H](O)[C@@H](C)[C@@H]4CC[C@@]32C)/C1=C(\CCC=C(C)C)C(=O)N[C@H](C)c1ccccc1`, for which the MIC90 in assay [1] is above 125 µM; in assay [2], 11 µM (≈ 6.82 µg/mL). Moreover, the IC50 in assay [3] is 47.6 µM.

Regarding `CC(=O)O[C@H]1C[C@@]2(C)[C@@H](C[C@@H](O)[C@H]3[C@@]4(C)CC[C@@H](O)[C@@H](C)[C@@H]4CC[C@@]32C)/C1=C(\CCC=C(C)C)C(=O)NC1(c2ccccc2)CC1`, the MIC90 is above 125 µM in assay [1] and 13.9 µM (≈ 8.78 µg/mL) in assay [2]. In assay [3], the IC50 was 36.8 µM.

With `CC(=O)O[C@H]1C[C@@]2(C)[C@@H](C[C@@H](O)[C@H]3[C@@]4(C)CC[C@@H](O)[C@@H](C)[C@@H]4CC[C@@]32C)/C1=C(\CCC=C(C)C)C(=O)Nc1ccc(C)cc1`, the MIC90 in assay [1] was 125 µM (≈ 75.7 µg/mL); in assay [2] it was above 125 µM. In addition, the IC50 in assay [3] was above 50 µM.

Take `CC(=O)O[C@H]1C[C@@]2(C)[C@@H](C[C@@H](O)[C@H]3[C@@]4(C)CC[C@@H](O)[C@@H](C)[C@@H]4CC[C@@]32C)/C1=C(\CCC=C(C)C)C(=O)NCc1ccc(F)cc1`: the MIC90 in assay [1] was 125 µM (≈ 78 µg/mL); in assay [2] it was above 125 µM. Further, the IC50 in assay [3] came out at 40.2 µM.

For the molecule `CC(=O)O[C@H]1C[C@@]2(C)[C@@H](C[C@@H](O)[C@H]3[C@@]4(C)CC[C@@H](O)[C@@H](C)[C@@H]4CC[C@@]32C)/C1=C(\CCC=C(C)C)C(=O)N[C@@H](C(N)=O)c1ccccc1`, the MIC90 in assay [1] was found to be 15.7 µM (≈ 10.2 µg/mL); in assay [2], 9.1 µM (≈ 5.9 µg/mL). Further, the IC50 in assay [3] is above 50 µM.

Consider `COc1cccc(NC(=O)/C(CCC=C(C)C)=C2\[C@@H](OC(C)=O)C[C@@]3(C)[C@H]2C[C@@H](O)[C@H]2[C@@]4(C)CC[C@@H](O)[C@@H](C)[C@@H]4CC[C@@]23C)c1`, for which the MIC90 in assay [1] and in assay [2] was above 125 µM throughout. Besides, the IC50 in assay [3] worked out at 42.7 µM.

On to `CC(=O)O[C@H]1C[C@@]2(C)[C@@H](C[C@@H](O)[C@H]3[C@@]4(C)CC[C@@H](O)[C@@H](C)[C@@H]4CC[C@@]32C)/C1=C(\CCC=C(C)C)C(=O)NCc1ccccc1`, for which the results for the MIC90 in assay [1] and in assay [2] were 125 µM (≈ 75.7 µg/mL) and above 125 µM, respectively. In assay [3], the IC50 came out at 44.1 µM.

`CC(=O)O[C@H]1C[C@@]2(C)[C@@H](C[C@@H](O)[C@H]3[C@@]4(C)CC[C@@H](O)[C@@H](C)[C@@H]4CC[C@@]32C)/C1=C(\CCC=C(C)C)C(=O)N[C@H](C)C1CCCCC1`: the MIC90 in assay [1] is above 125 µM; in assay [2] it was 7.45 µM (≈ 4.66 µg/mL). In addition, in assay [3], the IC50 is above 50 µM.

Take `CC[C@H]1CN2CCc3cc(OC)c(OC)cc3[C@@H]2C[C@@H]1C[C@H]1NCCc2cc(OC)c(OC)cc21` [EMETINE]: the IC50 in assay [3] came to 0.02 µM.

On to `CO[C@H]1/C=C/O[C@@]2(C)Oc3c(C)c(O)c4c(O)c(c(/C=N/N5CCN(C)CC5)c(O)c4c3C2=O)NC(=O)/C(C)=C\C=C\[C@H](C)[C@H](O)[C@@H](C)[C@@H](O)[C@@H](C)[C@H](OC(C)=O)[C@@H]1C` [RIFAMPIN], for which the MIC90 is 0.009 µM (≈ 0.00741 µg/mL) in assay [1] and 0.02 µM (≈ 0.0165 µg/mL) in assay [2].
